Measurements published in ChEMBL document CHEMBL3616462, “Synthesis and antiviral activity of maleopimaric and quinopimaric acids' derivatives” (Bioorg Med Chem, 2015).
pEC50: −log10 of the molar value.

Key:
[1] = Cytotoxicity against HBV infected human HepG2(2.2.15) cells; format: cell-based; conditions: HBV infected HepG2(2.2.15) cells
In short: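 Toxicity was measured on confluent 2.2.15 cells alongside the primary anti-HBV assay. CC50 is given in µM.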

[2] = Toxicity against human Huh7ET cells assessed as reduction in beta-actin RNA levels at 20 uM; format: cell-based, Huh-7; conditions: values are per cent of control
In short: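 HCV RNA replicon assay in Huh7 ET cells. Compounds were added in triplicate at a single concentration of 20 µM. Cytotoxicity was read as β-actin RNA as % of control, alongside HCV RNA-derived luciferase activity. Interferon-α (2 IU/mL) was the positive control.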

Hepatitis B virus = test: Antiviral activity against HBV infected in human HepG2(2.2.15) cells; format: functional, organism-based
In short: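 Primary anti-HBV screen in confluent 2.2.15 cells, run alongside a toxicity assay in the same cells. Compounds were supplied as DMSO solutions.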

[3] = Selectivity index, ratio of toxicity against human Huh7ET cells assessed as reduction in beta-actin RNA levels at 20 uM to antiviral activity against HCV infected in human Huh7ET cells assessed as reduction in HCV RNA-derived luciferase activity at 20 uM by luciferase reporter gene assay; format: cell-based, Huh-7; conditions: read-out: Selectivity Index
In short: (§1)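 HCV RNA replicon assay in Huh7 ET cells. Compounds were added in triplicate at a single concentration of 20 µM. Antiviral activity was read as HCV RNA-derived luciferase signal, expressed as % of control. Toxicity was read as β-actin RNA, % of control. SI = toxicity/antiviral activity. Interferon-α (2 IU/mL) was the positive control.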

Hepatitis C virus = test: Antiviral activity against HCV infected in human Huh7ET cells assessed as reduction in HCV RNA-derived luciferase activity at 20 uM by luciferase reporter gene assay; format: functional, Hepacivirus hominis; conditions: Huh-7; in short: as §1
[4] = Cytotoxicity against Influenza A virus (A/Brisbane/10/2007(H3N2)) infected MDCK cells; format: cell-based, Canis lupus familiaris; conditions: dog
[5] = Selectivity index, ratio of CC50 for Influenza B virus (B/Florida/4/2006) infected MDCK cells to EC50 for antiviral activity against Influenza B virus (B/Florida/4/2006) in MDCK cells; format: toxicity, cell-based; conditions: dog; read-out: Ratio CC50/EC50
[6] = Antiviral activity against Influenza A virus (A/Brisbane/10/2007(H3N2)) infected in MDCK cells; format: functional, cell-based
[7] = Cytotoxicity against Influenza B virus (B/Florida/4/2006) infected MDCK cells; format: cell-based, Canis lupus familiaris; conditions: dog
[8] = Antiviral activity against Influenza A virus (A/California/07/2009(H1N1)) infected in MDCK cells; format: functional, cell-based
[9] = Cytotoxicity against Influenza A virus (A/California/07/2009(H1N1)) infected MDCK cells; format: cell-based, Canis lupus familiaris; conditions: dog
[10] = Antiviral activity against Influenza A virus (A/Viet Nam/1203/2004(H5N1)) infected in MDCK cells; format: functional, cell-based
Influenza B virus = test: Antiviral activity against Influenza B virus (B/Florida/4/2006) in MDCK cells; format: functional, cell-based; conditions: B/Florida/4/2006, MDCK
[11] = Cytotoxicity against Influenza A virus (A/Viet Nam/1203/2004(H5N1)) infected MDCK cells; format: cell-based, Canis lupus familiaris; conditions: dog
[12] = Selectivity index, ratio of CC50 for Influenza A virus (A/Viet Nam/1203/2004(H5N1)) infected MDCK cells to EC50 for antiviral activity against Influenza A virus (A/Viet Nam/1203/2004(H5N1)) infected in MDCK cells; format: toxicity, cell-based; conditions: dog; read-out: Ratio CC50/EC50
[13] = Selectivity index, ratio of CC50 for Influenza A virus (A/California/07/2009(H1N1)) infected MDCK cells to EC50 for antiviral activity against Influenza A virus H1N1 (A/California/07/2009(H1N1)) infected in MDCK cells; format: toxicity, cell-based; conditions: dog; read-out: Ratio CC50/EC50
[14] = Selectivity index, ratio of CC50 for Influenza A virus (A/Brisbane/10/2007(H3N2)) infected MDCK cells to EC50 for antiviral activity against Influenza A virus (A/Brisbane/10/2007(H3N2)); format: toxicity, cell-based; conditions: dog; read-out: Ratio CC50/EC50

COC(=O)[C@]1(C)CCC[C@]2(C)[C@H]3C[C@H]4C(=C(C)C)C5O[C@@]6(O)CCC(=O)[C@H]4[C@@H]6[C@@]53CC[C@H]21
CC50 [1]: 59 µM | response, % of control ([2]; huh-7, 20 µM): 151.2% | pEC50 (Hepatitis B virus): < 5.00 | EC90 (Hepatitis B virus): > 10 µM | selectivity ratio at 20 µM [3]: > 1 | inhibition at 20 µM (Hepatitis C virus): 68.4%

COC(=O)[C@]1(C)CCC[C@]2(C)[C@H]3C[C@H]4C(C(C)C)=C[C@]3(CC[C@H]21)[C@@H]1C(=O)CCC(=O)[C@@H]14
CC50 [4]: > 100 µM | selectivity ratio [5]: > 3.1 | pEC50 [6]: < 4.00 | CC50 [7]: > 100 µM | pEC50 [8]: < 4.00 | CC50 [9]: > 100 µM | pEC50 [10]: < 4.00 | pEC50 (Influenza B virus): 4.49 | CC50 [11]: > 100 µM

COC(=O)[C@H](CCSC)NC(=O)[C@]1(C)CCC[C@]2(C)[C@H]3C[C@H]4C(C(C)C)=C[C@]3(CC[C@H]21)[C@@H]1C(=O)OC(=O)[C@@H]14
selectivity ratio [12]: 1 | CC50 [4]: 30 µM | selectivity ratio [5]: 1 | selectivity ratio [13]: 1.1 | pEC50 [6]: < 4.52 | CC50 [7]: 32 µM | pEC50 [8]: 4.51 | CC50 [9]: 34 µM | pEC50 [10]: 4.49 | pEC50 (Influenza B virus): 4.49 | CC50 [11]: 32 µM

COC(=O)[C@]1(C)CCC[C@]2(C)[C@H]3C[C@H]4C(C(C)C)=C[C@]3(CC[C@H]21)[C@@H]1C(=O)CC[C@H](OC(=O)c2cccnc2)[C@@H]14
selectivity ratio [14]: 1 | selectivity ratio [12]: 1 | CC50 [4]: 33 µM | selectivity ratio [5]: 1 | selectivity ratio [13]: 1.1 | pEC50 [6]: 4.49 | CC50 [7]: 3.2 µM | pEC50 [8]: 4.49 | CC50 [9]: 35 µM | pEC50 [10]: 5.49 | pEC50 (Influenza B virus): 5.49 | CC50 [11]: 3.2 µM

COC(=O)[C@]12CC[C@H](O)[C@H]1[C@@]13C=C(C(C)C)[C@@H]2C[C@@H]1[C@@]1(C)CCC[C@@](C)(C(=O)OC)[C@@H]1CC3
selectivity ratio [12]: 1 | CC50 [4]: 24 µM | selectivity ratio [13]: 1.1 | pEC50 [6]: < 4.62 | CC50 [7]: 3.1 µM | pEC50 [8]: 4.49 | CC50 [9]: 35 µM | pEC50 [10]: 5.49 | pEC50 (Influenza B virus): < 5.51 | CC50 [11]: 3.2 µM

COC(=O)[C@H](C)NC(=O)[C@]1(C)CCC[C@]2(C)[C@H]3C[C@H]4C(C(C)C)=C[C@]3(CC[C@H]21)[C@@H]1C(=O)OC(=O)[C@@H]14
selectivity ratio [14]: 1 | selectivity ratio [12]: 1 | CC50 [4]: 33 µM | selectivity ratio [5]: 1 | selectivity ratio [13]: 1.1 | pEC50 [6]: 4.49 | CC50 [7]: 33 µM | pEC50 [8]: 4.49 | CC50 [9]: 34 µM | pEC50 [10]: 4.49 | pEC50 (Influenza B virus): 4.49 | CC50 [11]: 33 µM

COC(=O)[C@]1(C)CCC[C@]2(C)[C@H]3C[C@H]4C(C(C)C)=C[C@]3(CC[C@H]21)[C@@H]1C(=O)[C@H]2O[C@H]2C(=O)[C@@H]14
selectivity ratio [12]: 1 | CC50 [4]: 23 µM | selectivity ratio [5]: 1 | selectivity ratio [13]: 1.2 | pEC50 [6]: < 4.64 | CC50 [7]: 3.3 µM | pEC50 [8]: 4.54 | CC50 [9]: 34 µM | pEC50 [10]: 5.49 | pEC50 (Influenza B virus): 5.49 | CC50 [11]: 3.3 µM

COC(=O)[C@]12CCC(=O)[C@H]1[C@@]13C=C(C(C)C)[C@@H]2C[C@@H]1[C@@]1(C)CCC[C@@](C)(C(=O)OC)[C@@H]1CC3
selectivity ratio [14]: 1 | selectivity ratio [12]: 1 | CC50 [4]: 33 µM | selectivity ratio [13]: 1.1 | pEC50 [6]: 4.49 | CC50 [7]: 31 µM | pEC50 [8]: 4.51 | CC50 [9]: 34 µM | pEC50 [10]: 4.49 | pEC50 (Influenza B virus): < 4.51 | CC50 [11]: 32 µM

COC(=O)[C@]1(C)CCC[C@]2(C)[C@H]3C[C@H]4C(C(C)C)=C[C@]3(CC[C@H]21)[C@@H]1C(=O)CC[C@H](OC(=O)/C=C/c2ccccc2)[C@@H]14
CC50 [4]: 17 µM | selectivity ratio [5]: 2.4 | selectivity ratio [13]: 1.1 | pEC50 [6]: < 4.77 | CC50 [7]: 24 µM | pEC50 [8]: 4.51 | CC50 [9]: 35 µM | pEC50 [10]: < 5.05 | pEC50 (Influenza B virus): 5.00 | CC50 [11]: 9 µM

CC(C)C1=C[C@@]23CC[C@@H]4[C@](C)(CCC[C@@]4(C)C(=O)O)[C@H]2C[C@@H]1[C@H]1C(=O)CCC(=O)[C@H]13
CC50 [1]: 62 µM | selectivity ratio [14]: 1.1 | CC50 [4]: 36 µM | response, % of control at 20 µM ([2]; Huh7ET cells): 88% | selectivity ratio [5]: 4 | pEC50 (Hepatitis B virus): < 5.00 | EC90 (Hepatitis B virus): > 10 µM | selectivity ratio at 20 µM [3]: < 1 | pEC50 [6]: 4.49 | CC50 [7]: 34 µM | pEC50 (Influenza B virus): 5.07 | inhibition at 20 µM (Hepatitis C virus): 0%

COC(=O)[C@]1(C)CCC[C@]2(C)[C@H]3C[C@H]4C(C(C)C)=C[C@]3(CC[C@H]21)[C@@H]1C(=O)CC[C@H](OC(=O)CCC(=O)O)[C@@H]14
selectivity ratio [12]: > 1.1 | CC50 [4]: > 100 µM | pEC50 [6]: < 4.00 | CC50 [7]: > 100 µM | pEC50 [8]: < 4.00 | CC50 [9]: > 100 µM | pEC50 [10]: 4.06 | pEC50 (Influenza B virus): < 4.00 | CC50 [11]: > 100 µM

CC(C)C1=C[C@]23CC[C@@H]4[C@](C)(CCC[C@@]4(C)C(=O)O)[C@H]2C[C@H]1[C@H]1C(=O)OC(=O)[C@H]13
selectivity ratio [14]: 1.2 | selectivity ratio [12]: 1.1 | CC50 [4]: 44 µM | selectivity ratio [5]: 1.3 | selectivity ratio [13]: 1.5 | pEC50 [6]: 4.43 | CC50 [7]: 36 µM | pEC50 [8]: 4.51 | CC50 [9]: 48 µM | pEC50 [10]: 4.49 | pEC50 (Influenza B virus): 4.57 | CC50 [11]: 35 µM

COC(=O)[C@]1(C)CCC[C@]2(C)[C@H]3C[C@H]4C(C(C)C)=C[C@]3(CC[C@H]21)[C@@H]1C(=O)OC(=O)[C@@H]14
selectivity ratio [14]: 1 | selectivity ratio [12]: 1.5 | CC50 [4]: 33 µM | selectivity ratio [13]: 1.1 | pEC50 [6]: 4.49 | CC50 [7]: 8.7 µM | pEC50 [8]: 4.51 | CC50 [9]: 35 µM | pEC50 [10]: 4.68 | pEC50 (Influenza B virus): < 5.06 | CC50 [11]: 32 µM
